Experimental data taken from ChEMBL document CHEMBL1250450, “Well-defined regions of the Plasmodium falciparum reticulocyte binding protein homologue 4 mediate interaction with red blood cell membrane” (J Med Chem, 2010).
Residues, ends and D or L forms follow the SMILES beside them.

Legend:
Homo sapiens [1] = species on record: Homo sapiens; test: Binding affinity to RBC membrane receptor in human RBC assessed as specific binding activity measured as ratio of specifically bound peptide/added peptide by gamma counter
Outline: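 1 × 10^8 healthy-donor RBCs incubated in triplicate with four rising concentrations of 125I-peptide (0-560 nM), with or without unlabeled peptide, then washed in HBS (pH 7.4) and gamma-counted. Specific binding (total minus nonspecific) plotted against added peptide; the slope is the specific binding activity. The HABP cutoff is ≥2%.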

Plasmodium falciparum [2] = test: Antiplasmodial activity against Plasmodium falciparum FCB2 assessed as inhibition of merozoite invasion of human erythrocytes at 200 uM after 18 hrs using hydroethidine staining by flow cytometry; type: functional; conditions: FCB2, 18 h
Outline: (§1)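 Schizont-synchronized P. falciparum FCB-2 cultures incubated in triplicate with peptide (100 and 200 μM) using normal RBCs or, for the neuraminidase line, neuraminidase-treated RBCs. 37 °C for 18 h under 5% O2, 5% CO2, 90% N2. Cells washed with PBS, hydroethidine-labeled, read by flow cytometry (FL2). Inhibition controls were EGTA- and chloroquine-treated infected RBCs; uninfected RBCs served as invasion control.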

Plasmodium falciparum [3] = test: Antiplasmodial activity against Plasmodium falciparum FCB2 assessed as inhibition of merozoite invasion of neuraminidase pretreated human erythrocytes at 200 uM after 18 hrs using hydroethidine staining by flow cytometry; type: functional; outline: as §1
Homo sapiens [4] = species on record: Homo sapiens; test: Binding affinity to RBC membrane receptor in 150 uU/mL neuraminidase pretreated human RBC relative to untreated RBC
Outline: (§2)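 Human RBCs (60% hematocrit) treated 1 h at 37 °C with neuraminidase (150 μU/mL), chymotrypsin (1 mg/mL) or trypsin (1 mg/mL). Standard radiolabeled-peptide binding then run on treated cells at 20% hematocrit. Binding expressed relative to untreated RBCs set as 100%.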

Homo sapiens [5] = species on record: Homo sapiens; test: Binding affinity to RBC membrane receptor in 1 mg/mL chymotrypsin pretreated human RBC relative to untreated RBC; outline: as §2
Homo sapiens [6] = species on record: Homo sapiens; test: Binding affinity to RBC membrane receptor in 1 mg/mL trypsin pretreated human RBC relative to untreated RBC; outline: as §2

| Compound | Activity (Homo sapiens [1]) [%] | other results |
| --- | --- | --- |
| H-KYNLPQERIIKNYNHNGINN-OH | < 2 | – |
| H-KINNNLKDITHIVINDNNTLY-OH | < 2 | – |
| H-INNLMIISFDKNKSSDLMLQY-OH | < 2 | – |
| H-LPVYFDEVEDEVEDEVEDED-OH | < 2 | – |
| H-YTTFKYLQTLNKSLYDSIYK-OH | < 2 | – |
| H-IQNHKNKQETKLNTTTIQELY-OH | < 2 | – |
| CC[C@H](C)[C@H](NC(=O)[C@H](CC(N)=O)NC(=O)[C@H](CCCCN)NC(=O)[C@H](CCC(=O)O)NC(=O)[C@H](CC(N)=O)NC(=O)[C@@H](NC(=O)[C@H](Cc1cnc[nH]1)NC(=O)[C@H](CCC(=O)O)NC(=O)[C@H](CC(N)=O)NC(=O)[C@H](CC(N)=O)NC(=O)[C@@H](NC(=O)[C@H](CC(N)=O)NC(=O)[C@H](CC(N)=O)NC(=O)[C@H](CCC(=O)O)NC(=O)[C@H](CC(N)=O)NC(=O)[C@@H](NC(=O)[C@H](Cc1cnc[nH]1)NC(=O)[C@H](CCC(=O)O)NC(=O)[C@H](CC(N)=O)NC(=O)[C@@H](N)CC(N)=O)[C@H](C)O)[C@@H](C)CC)[C@H](C)O)C(=O)N[C@@H](Cc1ccc(O)cc1)C(=O)O | < 2 | – |
| H-TCHSIQTLLNNLISSKIIFKY-OH | < 2 | – |
| H-NHVELYIKNFQKNKIQIHKN-OH | < 2 | – |
| H-QEFNKKIQHFKEETQIMIWKY-OH | < 2 | – |
| H-QNYNQENQEKSKMIDSENEK-OH | – | inhibition at 200 µM (Plasmodium falciparum [2]): 39%; inhibition at 200 µM (Plasmodium falciparum [3]): 37% |
| H-MLETTKEQILLLWNNKKISQY-OH | > 2 | – |
| H-EKGKRGTSRNNNIHTNENNIY-OH | < 2 | – |
| H-ELIPITQQIQTKMYTTNNIE-OH | < 2 | – |
| H-KIHTLEELKILTQEINDKNVY-OH | < 2 | – |
| H-EHTIYTLYQEIKTNLENIEQ-OH | > 2 | inhibition at 200 µM (Plasmodium falciparum [2]): 72%; inhibition at 200 µM (Plasmodium falciparum [3]): 71% |
| H-NEEENEMGYGITNKRKNSET-OH | < 2 | inhibition at 200 µM (Plasmodium falciparum [2]): 43%; inhibition at 200 µM (Plasmodium falciparum [3]): 40% |
| H-IRKIYDIETIYQNDLHNIEE-OH | < 2 | – |
| CC[C@H](C)[C@H](NC(=O)[C@H](CCC(N)=O)NC(=O)[C@H](CCC(N)=O)NC(=O)[C@H](CO)NC(=O)[C@H](Cc1ccc(O)cc1)NC(=O)[C@H](CC(N)=O)NC(=O)[C@@H](NC(=O)[C@H](CC(N)=O)NC(=O)[C@H](Cc1cnc[nH]1)NC(=O)[C@@H](NC(=O)[C@H](Cc1ccccc1)NC(=O)[C@@H](NC(=O)[C@H](CC(=O)O)NC(=O)[C@@H](N)CO)C(C)C)[C@H](C)O)[C@@H](C)CC)C(=O)N[C@@H](CC(C)C)C(=O)N[C@@H](CC(N)=O)C(=O)N[C@@H](Cc1ccc(O)cc1)C(=O)N[C@@H](CO)C(=O)N[C@@H](CCC(N)=O)C(=O)N[C@@H](C)C(=O)O | < 2 | – |
| CC[C@H](C)[C@H](NC(=O)[C@@H](NC(=O)[C@H](CCCNC(=N)N)NC(=O)[C@H](CCC(N)=O)NC(=O)[C@H](CO)NC(=O)[C@@H](NC(=O)[C@H](CC(N)=O)NC(=O)[C@@H](NC(=O)[C@@H](NC(=O)[C@@H](N)CCCCN)[C@@H](C)O)[C@@H](C)CC)[C@H](C)O)[C@@H](C)O)C(=O)N[C@@H](CC(=O)O)C(=O)N[C@@H](CC(=O)O)C(=O)N[C@@H](CO)C(=O)N[C@@H](CC(N)=O)C(=O)N[C@@H](CCSC)C(=O)N[C@@H](CC(=O)O)C(=O)N[C@@H](CCCNC(=N)N)C(=O)N[C@@H](CC(N)=O)C(=O)N[C@@H](CC(N)=O)C(=O)N[C@@H](CCCNC(=N)N)C(=O)N[C@@H](Cc1ccc(O)cc1)C(=O)O | < 2 | – |

| Compound | Activity (Homo sapiens [1]) [%] | other results |
| --- | --- | --- |
| H-QFYINEKNYNNNHDDHNDDH-OH | < 2 | – |
| H-HKINNYSHNIEDLINQLQHK-OH | < 2 | – |
| H-LPEHIKQKSVSELNIYMKQI-OH | > 2 | inhibition at 200 µM (Plasmodium falciparum [2]): 41%; inhibition at 200 µM (Plasmodium falciparum [3]): 42% |
| H-NNEHANEKNIYNEHTNENNI-OH | < 2 | – |
| H-KNSQNQHDINKTHHTNNNYD-OH | – | inhibition at 200 µM (Plasmodium falciparum [2]): 37%; inhibition at 200 µM (Plasmodium falciparum [3]): 3% |
| H-NNLKDNIQININNIKSIIRNY-OH | < 2 | – |
| H-FDQINQKYDDLTKNINQMND-OH | < 2 | – |
| H-IFQKEFSEADNAHSEEKEEY-OH | < 2 | – |
| H-NTTETQLNHIKQNINHFKYF-OH | > 2 | Activity (Homo sapiens [4]): 89.5%; Activity (Homo sapiens [5]): 135%; Activity (Homo sapiens [6]): 55.5%; inhibition at 200 µM (Plasmodium falciparum [2]): 97%; inhibition at 200 µM (Plasmodium falciparum [3]): 97% |
| H-NGQKLKTDIILNSFVQINSSY-OH | < 2 | – |
| H-QENITTFENQYKDLIIKMNH-OH | < 2 | – |
| H-NILMDEIENYVKKYTESNRI-OH | > 2 | Activity (Homo sapiens [4]): 94.3%; Activity (Homo sapiens [5]): 169%; Activity (Homo sapiens [6]): 220%; inhibition at 200 µM (Plasmodium falciparum [2]): 46%; inhibition at 200 µM (Plasmodium falciparum [3]): 49% |
| H-YNTSSQQKNNLHTNNNSNSR-OH | < 2 | – |
| H-DYSLLKLSYNKNQDIYKNIQ-OH | < 2 | – |
| CC[C@H](C)[C@H](NC(=O)[C@H](Cc1ccc(O)cc1)NC(=O)[C@H](CCC(=O)O)NC(=O)[C@H](CC(N)=O)NC(=O)[C@@H](NC(=O)[C@H](CCCCN)NC(=O)[C@@H](N)CCCCN)C(C)C)C(=O)N[C@@H](CC(N)=O)C(=O)N[C@@H](CC(N)=O)C(=O)N[C@@H](CO)C(=O)N[C@@H](CC(=O)O)C(=O)N[C@@H](CS)C(=O)N[C@@H](Cc1cnc[nH]1)C(=O)N[C@@H](CC(C)C)C(=O)N[C@H](C(=O)N[C@@H](CS)C(=O)N[C@@H](CO)C(=O)N[C@@H](CCCCN)C(=O)N[C@@H](Cc1ccc(O)cc1)C(=O)N[C@@H](CCCCN)C(=O)O)[C@@H](C)O (H-KKVNEYINNSDCHLTCSKYK-OH) | < 2 | – |
| H-NLTNSTQEYINQIKAIPTNL-OH | < 2 | – |
| H-ITLLVSRKQLIYIEYIYFIN-OH | < 2 | – |
| CC[C@H](C)[C@H](NC(=O)[C@H](Cc1ccc(O)cc1)NC(=O)[C@H](CCC(=O)O)NC(=O)[C@H](Cc1ccc(O)cc1)NC(=O)[C@H](CCC(=O)O)NC(=O)[C@H](CCCCN)NC(=O)[C@H](C)NC(=O)[C@H](C)NC(=O)[C@H](CC(N)=O)NC(=O)[C@@H](NC(=O)[C@H](C)NC(=O)[C@H](CC(N)=O)NC(=O)[C@H](CC(N)=O)NC(=O)[C@H](CO)NC(=O)[C@H](CC(N)=O)NC(=O)[C@H](NC(=O)[C@@H](N)Cc1ccccc1)[C@@H](C)CC)C(C)C)C(=O)N[C@H](C(=O)N[C@@H](CCCCN)C(=O)N[C@@H](Cc1ccc(O)cc1)C(=O)O)[C@@H](C)CC | < 2 | – |
| H-HIKQILINYIQECKPIQNIS-OH | < 2 | – |
| H-FKQILELKEKEHYITNKHTY-OH | > 2 | inhibition at 200 µM (Plasmodium falciparum [2]): 46%; inhibition at 200 µM (Plasmodium falciparum [3]): 47% |

| Compound | Activity (Homo sapiens [1]) [%] | other results |
| --- | --- | --- |
| H-EKIGLRQMENRLKGKYEEIK-OH | < 2 | – |
| H-DDNFIEYNILNADPDLRSHF-OH | < 2 | – |
| H-FMQNETFKKNIDDKIKEMNNY-OH | < 2 | – |
| H-LQLLKDIKEIQTKQIDTKINY-OH | < 2 | – |
| H-NYEHPNNYQQKNDEKISLQH-OH | < 2 | – |
| H-LNIKDKDEKKRKNDNLINNY-OH | < 2 | – |
| H-KANLQDRDIKYIVQNNDANN-OH | < 2 | – |
| H-NISQNYNNHSLSFVHSINNH-OH | < 2 | – |
| H-IQHYQTKFNINTNTKQLQQL-OH | < 2 | – |
| H-KEIKKVLPQLYIPKNEQEYI-OH | < 2 | – |
| H-DIENIIKQNEHTESYKNLDT-OH | < 2 | – |
| H-PPNSPFRSYYDKNLNKDINE-OH | < 2 | – |
| H-IIKNITSIYYKINILNILII-OH | < 2 | – |
| CC[C@H](C)[C@H](NC(=O)[C@H](Cc1ccccc1)NC(=O)[C@H](Cc1ccccc1)NC(=O)[C@H](Cc1ccccc1)NC(=O)[C@H](C)NC(=O)[C@@H](NC(=O)[C@H](CO)NC(=O)[C@H](CO)NC(=O)[C@@H](N)CS)[C@H](C)O)C(=O)N[C@@H](CCCCN)C(=O)N[C@@H](CC(N)=O)C(=O)N[C@@H](CO)C(=O)N[C@@H](CC(N)=O)C(=O)N[C@@H](CCC(=O)O)C(=O)N1CCC[C@H]1C(=O)N[C@@H](Cc1cnc[nH]1)C(=O)N[C@@H](Cc1cnc[nH]1)C(=O)N[C@H](C(=O)N[C@@H](Cc1ccccc1)C(=O)N[C@@H](CC(N)=O)C(=O)N[C@@H](Cc1ccc(O)cc1)C(=O)O)[C@@H](C)CC | < 2 | – |
| H-TFNMYYNDIQQIKIKINQNE-OH | < 2 | – |
| H-YNNNHDKQNEHKYNQGKSSG-OH | < 2 | – |
| H-IQERNQNNQIVKELKYNKQI-OH | < 2 | – |
| H-CIKQTYNNNKSIESLKLKIN-OH | < 2 | – |
| H-EDEDENENEVENENEDFNDIY-OH | < 2 | – |
